What was measured:
Format in all cases: functional, cell-based
[1] = test system: MDA-MB-231; assay: Cytotoxicity against human MDA-MB-231 cells assessed as reduction in cell viability measured after 48 hrs by WST assay; conditions: MDA-MB-231, 48 h
How it was run: (§1)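 Cells grown at 37 °C, 5% CO2 with 10% fetal calf serum and penicillin/streptomycin: MCF7 and MDA-MB-231 in DMEM glucose, SKBR3 in DMEM F12 glutamine. Seeded at 12×10^3 cells/well, dosed after 24 h at 5–200 μM from DMSO stocks (DMSO […]) for 48 h. Doxorubicin positive control. Read-out was 10% WST for 1 h in the dark, absorbance at 440 nm. Triplicate, % inhibition versus control, IC50 estimated.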

[2] = test system: SK-BR-3; assay: Cytotoxicity against human SK-BR-3 cells assessed as reduction in cell viability measured after 48 hrs by WST assay; conditions: SK-BR-3, 48 h; how it was run: as §1
[3] = test system: MCF7; assay: Cytotoxicity against human MCF7 cells assessed as reduction in cell viability measured after 48 hrs by WST assay; conditions: MCF7, 48 h; how it was run: as §1

Measured: IC50

CC(C)=CCC/C(C)=C/C[C@]1(CC=C(C)C)C(=O)C(O)=C(C(=O)c2ccc(O)c(O)c2)C1=O
< 10 µM: all assays above

CC(C)=CCC/C(C)=C/C[C@@]1(CC=C(C)C)C(=O)C2=C(OC(C)(C)C[C@H]2c2occc(=O)c2O)C(C(=O)c2ccc(O)c(O)c2)=C1O
< 10 µM: all assays above

CC(C)=CCC/C(C)=C/CC1(CC=C(C)C)C(=O)C(C(=O)c2ccc(O)c(O)c2)=C2OC(C)(C)CC3OC23C1=O (stereo not given)
< 10 µM: all assays above

CC(C)=CCC/C(C)=C/C[C@]1(CC=C(C)C)C(=O)C2=C(OC(C)(C)C[C@H]2c2occc(=O)c2O)C(C(=O)c2ccc(O)c(O)c2)=C1O
< 10 µM: all assays above

CC(C)=CCC/C(C)=C/CC1(CC=C(C)C)C(=O)C(C(=O)c2ccc(O)c(O)c2)=C2OC(C)(C)C(O)C3OC23C1=O (stereo not given)
< 10 µM: all assays above
